These results are taken from ChEMBL document CHEMBL4513216, “Probing the Open Global Health Chemical Diversity Library for Multistage-Active Starting Points for Next-Generation Antimalarials” (ACS Infect Dis, 2020).

This data set is described as follows: Toxicity liver stage against HepG2, at 10uM. The following applies: human, HepG2-A16-CD81EGFP cells; read-out: INHIBITION
On the set-up: test concentration 10 uM, cell line HepG2-A16-CD81EGFP. It is filed as cell-based. In a few lines:
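Uninfected HepG2-A16-CD81EGFP cells, 3 × 10^3 per well, 1536-well, plated on prespotted compound at 10 μM final, parasite-free screening media added to match infected plates; puromycin 10 μM positive, DMSO 0.5% negative; run in parallel with 48 h PbLuc assay at 37 °C, 5% CO2; viability by CellTiter-Glo luminescence, normalized to controls.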
Regarding `COc1ccc(-c2noc([C@@H]3C[C@@H](O)CN3C3CCN(C)CC3)n2)cc1`, the cytotoxicity at 10 µM is -1.16%.

Turning to `COC(=O)Cn1c(C)cc(=O)n2nc(-c3cccs3)nc12`, the cytotoxicity at 10 µM worked out at 8.74%.

Turning to `O=C(NCCCN1CCOCC1)c1ccc(-n2ccc3ccccc32)s1`, the cytotoxicity at 10 µM was -3.42%.

`COc1cc(CN2CCCCCC2c2cccs2)cc(OC)c1OC` (configuration not stated): the cytotoxicity at 10 µM stood at 33.3%.

In the case of `Cc1cc(Cl)ccc1-n1ncc(C(=O)N(C)CCc2ccccn2)c1N`, the cytotoxicity at 10 µM is -7.3%.

As to `O=C(O)c1cc(S(=O)(=O)Nc2cnn(C3CCOCC3)c2)ccc1F`, the cytotoxicity at 10 µM is -10.9%.

As to `CC(C)NC(=O)c1nc2c(s1)CCCN2C(C)C`, the cytotoxicity at 10 µM was -143%.

`CC(C)NC(=O)N1CCCC2(CC(C(=O)Nc3ccccc3)=NO2)C1` (configuration not stated): the cytotoxicity at 10 µM was -3.36%.

In the case of `COCC(=O)N1Cc2nccn2CC(COc2cccnc2)C1` (configuration not stated), the cytotoxicity at 10 µM was determined as 5.41%.

For the compound `Cc1nc(CN2CCOC3(CCCN(c4nccs4)C3)C2)cs1` (configuration not stated), the cytotoxicity at 10 µM was found to be 16.3%.

As for `Cc1csc(CN2CC[C@H]3C[C@@H](c4noc(C)n4)O[C@@H]3C2)n1`, the cytotoxicity at 10 µM was -1.2%.

In the case of `CS(=O)(=O)NC[C@]12COC[C@H]1CN(C(=O)c1ncccn1)C2`, the cytotoxicity at 10 µM stood at 4.9%.

For the compound `Cc1ccc(C)c(NC(=O)Nc2c[nH]c(=O)[nH]c2=O)c1`, the cytotoxicity at 10 µM worked out at 0.0452%.

Turning to `CCCc1nc(NCCCOC)c2c(n1)c(C)nn2CC`, the cytotoxicity at 10 µM turned out to be 24.6%.

As for `CCC(CN1CCCC1)NC(=O)C1(c2ccc(F)cc2)CC1` (configuration not stated), the cytotoxicity at 10 µM was -1.76%.

Consider `Cc1ccc(OCCN2CCC(c3nc(C)n4c(C)csc34)CC2)cc1`, for which the cytotoxicity at 10 µM amounted to 1.94%.

As to `O=C(CCn1c(C(F)(F)F)cc2cccnc21)N1CCC(O)CC1`, the cytotoxicity at 10 µM is -28.5%.

With `COc1ccccc1C1=NOC(CC2(C(=O)O)CCOCC2)C1` (configuration not stated), the cytotoxicity at 10 µM was -9.9%.

Regarding `CC(=O)N1CCC(c2cnc(-c3c(C)nn(C)c3C)cn2)CC1`, the cytotoxicity at 10 µM is -33.6%.

`Cc1ncc(CNC(=O)CCc2cccs2)c(C2CCCN2C)n1` (configuration not stated): the cytotoxicity at 10 µM is -9.72%.

Consider `CCCN(C(=O)c1cnccn1)c1nc2c(s1)CCc1c-2cnn1C`, for which the cytotoxicity at 10 µM is -16.7%.

Consider `C=Cc1ccc(CN2CCCC3(CNC(=O)c4ccccc4O3)C2)cc1` (configuration not stated), for which the cytotoxicity at 10 µM is -22.6%.

As to `CS(=O)(=O)N1CCCC(Cc2cncc(Br)c2)CC1` (configuration not stated), the cytotoxicity at 10 µM came out at 2.16%.

As for `Cc1ncc(C(=O)N2CCCC(Cc3nccs3)C2)cn1` (configuration not stated), the cytotoxicity at 10 µM is -2.03%.

As for `O=C1Nc2ccccc2CNC12CCN(CC1CCNC1)CC2` (configuration not stated), the cytotoxicity at 10 µM was found to be 6.61%.

For the compound `CC(O)CNC(=O)Nc1ccc(Br)cc1Br` (configuration not stated), the cytotoxicity at 10 µM is -1.45%.

Consider `CCCS(=O)(=O)NC(C)c1cccc(-n2cccn2)c1` (configuration not stated), for which the cytotoxicity at 10 µM was 3.65%.

Turning to `COc1ccc(CNC(=O)c2ccoc2CN2CCNC(=O)C2)cc1`, the cytotoxicity at 10 µM was 6.41%.

Consider `NC(c1ccccc1)c1ccc(OC(F)F)cc1` (configuration not stated), for which the cytotoxicity at 10 µM came to 1.79%.

As to `Cc1ccc(CN(C)C(=O)NCC(=O)NC(C)(C)C)s1`, the cytotoxicity at 10 µM worked out at 0.136%.

On to `Cc1ccc(CN(C)C(=O)NCC(C)(C)CCS(C)(=O)=O)s1`, for which the cytotoxicity at 10 µM was 6.24%.

With `COc1ccc(CCCC(=O)NCc2c(C)noc2C)cc1F`, the cytotoxicity at 10 µM is -6.35%.

`COc1c(CNCc2ccc(N3CCOCC3)cc2)c(C)nn1C`: the cytotoxicity at 10 µM turned out to be 2.1%.

In the case of `CN(C)c1ccc(C(=O)N(CCO)CC2CC2)c(F)c1`, the cytotoxicity at 10 µM worked out at 5.25%.

As for `COCCN(Cc1cccnc1)S(=O)(=O)c1cccc(F)c1F`, the cytotoxicity at 10 µM is -1.89%.

For the compound `CC(C)c1n[nH]c(C2CN(C(=O)c3cc(C4CC4)on3)CCO2)n1` (configuration not stated), the cytotoxicity at 10 µM was -1.7%.

`O=C(C1CC=CC1)N1CCC2(CC1)OCCO2`: the cytotoxicity at 10 µM was 6.9%.

On to `CC(C)CC(=O)NCCCn1cncn1`, for which the cytotoxicity at 10 µM was -18.9%.

Consider `CNS(=O)(=O)CCCN1CCN(C(C)c2cccnc2)CC1` (configuration not stated), for which the cytotoxicity at 10 µM was -10.7%.

For the compound `COc1ccc(CCNC(=O)CC(NC(N)=O)c2ccccc2)cc1` (configuration not stated), the cytotoxicity at 10 µM came out at 2.19%.

Consider `N#Cc1cc(N2CCC(S(N)(=O)=O)CC2)c2ccccc2n1`, for which the cytotoxicity at 10 µM was -5.03%.

Turning to `O=c1[nH]c2csnc2c(=O)n1Cc1ccc(Br)cc1`, the cytotoxicity at 10 µM is 5.41%.

As for `CS(=O)(=O)Cc1ccc(C(=O)NCc2ccc(Cl)cc2Cl)cc1`, the cytotoxicity at 10 µM was -47.6%.

Consider `O=C1C(Nc2ccc3nccnc3n2)CCN1c1ccccc1` (configuration not stated), for which the cytotoxicity at 10 µM is 0.562%.

With `Cc1nccn1C1CCCN(C(=O)Cn2ccc(=O)n(C)c2=O)C1` (configuration not stated), the cytotoxicity at 10 µM was -5.17%.

Take `O=C(CCCNC(=O)C1CCCO1)Nc1ccc(Cl)cc1` (configuration not stated): the cytotoxicity at 10 µM was 13.2%.

On to `CN(CCOc1cccc(CNC(=O)C2CC2)c1)C1CCOCC1`, for which the cytotoxicity at 10 µM is -7.12%.

For `CCc1nc(CN2CCCC(N(C)Cc3cnn(C)c3)C2)no1` (configuration not stated), the cytotoxicity at 10 µM is -14.5%.

In the case of `CCc1nccn1C1CCCN(C(=O)c2cnc3ccccc3n2)C1` (configuration not stated), the cytotoxicity at 10 µM is -4.61%.

For the compound `Cc1cccc(N2CCN(CCCNC(=O)c3nccn3C)CC2)c1`, the cytotoxicity at 10 µM was -0.679%.

For `Cc1ccsc1C(=O)N1CCc2ncc(Cn3cccn3)n2CC1`, the cytotoxicity at 10 µM is -108%.

`O=c1c(-c2ccnc(NC3CCCCC3)n2)cnc2sc(Cl)cn12`: the cytotoxicity at 10 µM is -6.22%.

Consider `CC(C)Nc1ncc(-c2csc(NC(=O)C[C@H]3COCCN3)n2)cn1`, for which the cytotoxicity at 10 µM was -8.69%.

`CCCN1CCCn2nc(CNS(=O)(=O)c3cnn(CC)c3)cc2C1`: the cytotoxicity at 10 µM is -7.23%.

`Cc1nn(C)c(C)c1CN(C)C(=O)c1cccc(CCC(C)(C)O)c1`: the cytotoxicity at 10 µM was 3.13%.

In the case of `Cc1ccc(OC2(C(=O)O)CCN(C(=O)c3ccccc3F)CC2)cn1`, the cytotoxicity at 10 µM was 2.75%.

For the compound `CCC(NC1Cc2ccccc2C1)c1ccc(S(C)(=O)=O)cc1` (configuration not stated), the cytotoxicity at 10 µM was -2.02%.

Take `O=C(CCc1cc(Cl)no1)N1CCCCC1CCn1ccnc1` (configuration not stated): the cytotoxicity at 10 µM is -1.83%.

Regarding `Cc1cc2ccccc2n1CCC(=O)N1CCC2(CC1)CNC(=O)C2`, the cytotoxicity at 10 µM was 0.105%.

Take `O=C1CCN(Cc2cnc3c(-c4ccccc4)cnn3c2)CCN1`: the cytotoxicity at 10 µM is 11%.

`O=C(NCCc1ccccc1)c1cn(CCNCc2cccnc2)nn1`: the cytotoxicity at 10 µM is -2.68%.

With `CCc1nc2c(N3CCCC(c4nccn4CCOC)C3)ncnc2o1` (configuration not stated), the cytotoxicity at 10 µM was -11.2%.

For `Cc1cc(C(F)(F)F)nc(CNC(=O)CCC2CCCN(C)C2)n1` (configuration not stated), the cytotoxicity at 10 µM was -53.9%.

With `Cc1cccc(C(C(=O)NCC2(O)CCCCC2)N(C)C)c1` (configuration not stated), the cytotoxicity at 10 µM was -8.82%.

For `CC(C)CCC(=O)N1CCC(c2nnc(CN(C)CCO)n2C)CC1`, the cytotoxicity at 10 µM amounted to 0.832%.

For `CCc1nccn1CCC(=O)N1CC[C@H](CO)[C@H](O)C1`, the cytotoxicity at 10 µM is -1.2%.

Turning to `NCCn1cc(C(=O)NCc2ccccc2Cn2cccn2)nn1`, the cytotoxicity at 10 µM came out at 3.41%.

With `CCN(CC)C(=O)c1c(Br)cnn1CC`, the cytotoxicity at 10 µM was found to be 2.63%.

On to `CCN(CC)C(=O)c1ccc(CNc2cncc(-n3cccn3)n2)cc1`, for which the cytotoxicity at 10 µM is 7.18%.

For `Cc1cn2c(n1)CCC(NC(=O)CCCn1cncn1)C2` (configuration not stated), the cytotoxicity at 10 µM is -9.12%.

In the case of `CCC(NC(=O)c1ccoc1)c1ccccc1OCC(=O)N1CCCC1` (configuration not stated), the cytotoxicity at 10 µM is -4.31%.

Regarding `Cc1ccc(C(=O)N2CCC(Oc3ccccc3)CC2)c(=O)[nH]1`, the cytotoxicity at 10 µM was -1.01%.

Take `CC(C)Oc1ccc(C(=O)NCc2ccc3c(c2)CCCN3C)cn1`: the cytotoxicity at 10 µM was -6.63%.

For `CC(C)c1nc(CN(C)C2CCN(CCn3cc(C#N)cn3)C2)no1` (configuration not stated), the cytotoxicity at 10 µM was -6.29%.

For the compound `CCn1nc2c(cc1=O)CN(CC(=O)Nc1nncs1)CC2`, the cytotoxicity at 10 µM was -0.284%.

Take `Cc1cnn(CC2CCCN2C(=O)c2cc3ccccc3c(=O)[nH]2)c1` (configuration not stated): the cytotoxicity at 10 µM is -4.77%.

As for `O=C(CCc1ccccc1)N1CCCCC1Cn1cccn1` (configuration not stated), the cytotoxicity at 10 µM was 3.78%.

`CCc1nnc2n1CCN(CCC(=O)Nc1cc(C)on1)C2`: the cytotoxicity at 10 µM worked out at 4.23%.

As for `Cc1nn(C)c(C)c1C1CCCN1C(=O)CCc1cscn1` (configuration not stated), the cytotoxicity at 10 µM was -3.66%.

`Cn1ccnc1CN1CCCN(C(=O)c2ccc(Cl)o2)CC1`: the cytotoxicity at 10 µM is -7.03%.

Consider `Cc1cc(CN(C)C(=O)NC2CCCN(c3ncccn3)C2)no1` (configuration not stated), for which the cytotoxicity at 10 µM was -7.26%.

For `Cc1ncc(CN(C)C2CCCN(Cc3noc(C4CC4)n3)C2)s1` (configuration not stated), the cytotoxicity at 10 µM was -13.5%.

Take `c1ncn(CC2CCCN(Cc3nc(C4CC4)no3)C2)n1` (configuration not stated): the cytotoxicity at 10 µM was -12.9%.

As for `O=C1OCCC1N1CCN(C(=O)Cc2c[nH]c3ccccc23)CC1` (configuration not stated), the cytotoxicity at 10 µM was -7.03%.

With `Cc1nc(CN2C(=O)CCC23CCN(Cc2cccn2C)CC3)cs1`, the cytotoxicity at 10 µM stood at 0.676%.

On to `O=C(NCc1ccncc1)c1nc2c(o1)CN(C(=O)c1cccnc1)C2`, for which the cytotoxicity at 10 µM was found to be 1.21%.

On to `CN1CCC2(CCCN(C(=O)c3cncn3C)C2)CC1`, for which the cytotoxicity at 10 µM was -0.757%.

For the compound `O=C(CC1CC1)N1CC[C@H]2[C@@H]1CCC(=O)N2Cc1ccncc1`, the cytotoxicity at 10 µM is -5.15%.

On to `CN(C)CCN1CCOCC2(CCCN(C(=O)Cc3ccccc3)C2)C1` (configuration not stated), for which the cytotoxicity at 10 µM was 2.14%.

`Cc1ccc(-c2ccc(CC3NCCN(C)C3=O)cc2)cc1` (configuration not stated): the cytotoxicity at 10 µM was -25%.

Turning to `Cn1nnc2c1C(COCc1cccnc1)CN(Cc1ccoc1)C2` (configuration not stated), the cytotoxicity at 10 µM was -2.55%.

Consider `CC(C)N(C)Cc1nnc2n1CCN(S(=O)(=O)C1CC1)CC2`, for which the cytotoxicity at 10 µM is -1.13%.

With `CC(C)CN1CCC2(CCN(Cc3nccs3)CC2)C1=O`, the cytotoxicity at 10 µM is -5.77%.

`Cc1cncc(C(=O)N2CC[C@@H]3[C@H]2CCC(=O)N3CCN(C)C)c1`: the cytotoxicity at 10 µM was -4.84%.

On to `CC(C)Cn1cc2nc(N)[nH]cc-2c1=O`, for which the cytotoxicity at 10 µM is 5.26%.

On to `COc1ccc(-c2ncccc2C(=O)N2C[C@@H]3CC[C@H]2C3)cn1`, for which the cytotoxicity at 10 µM came out at 6.42%.

Regarding `Cc1nnsc1CN1C[C@@H]2CC[C@H]1CN(Cc1ccc(F)cc1)C2`, the cytotoxicity at 10 µM was -7.44%.
